Measured values from different studies.
Compare with care: the assays were run in different laboratories.
Target: RAF proto-oncogene serine/threonine-protein kinase (RAF1, Homo sapiens, UniProt P04049)

SMILES | observed | action | technique | tested at | measurement | result
N#Cc1ccc(NC(=O)Nc2ccccc2)cc1 | cell-free assay | – | competition with immobilised ligand | 25 µM | remaining binding | 98%
CO[C@@H]1[C@H](N(C)C(=O)c2ccccc2)C[C@H]2O[C@]1(C)n1c3ccccc3c3c4c(c5c6ccccc6n2c5c31)C(=O)NC4 | enzyme activity | inhibitor | – | 1 µM | inhibition | 0%
Cc1cc(O)c(-c2ccc([C@@H](C)CN(C)C)cc2)c2c1[nH]c(=O)c1sccc12 | enzyme activity | inhibitor | – | 0.1 µM | inhibition | 7.07%
C#Cc1cnc(Nc2ccnc(CO)c2)nc1Nc1ccccc1S(C)(=O)=NC#N (stereo not shown) | cell-free assay | – | – | 1 µM | remaining signal | 85%
COc1ccc2oc(-c3ccc4nc(N)oc4c3)c/c(=N\c3ccccc3NC(=O)CCN)c2c1 | binding | – | – | 1 µM | remaining binding | 104%
Cc1ccc(NC(=O)c2ccnc(C(F)(F)F)c2)cc1-c1cc(OCCO)nc(N2CCOCC2)c1 | binding | – | competition with immobilised ligand | 1 µM | remaining binding | 1.2%
C=CC(=O)N1CCC([C@@H]2CCNc3c(C(N)=O)c(-c4ccc(Oc5ccccc5)cc4)nn32)CC1 | enzyme activity | inhibitor | – | 1 µM | inhibition | 0%
CCCCC(=O)Nc1ccc(-c2ccc3ncn(CCC)c(=O)c3c2)cn1 | binding | – | competition with immobilised ligand | 0.5 µM | remaining binding | 80%
COc1ccc2[nH]c3c4[nH]c5ccc(OC)cc5c4c4c(c3c2c1)C(=O)NC4=O | binding | – | competition with immobilised ligand | 1 µM | remaining binding | 100%
C#Cc1cc(-c2cc(Nc3nc(N[C@@H](C)c4ccc(F)cn4)ncc3Cl)n[nH]2)ccc1C=O | enzyme activity | inhibitor | – | 0.2 µM | inhibition | 13.8%
